# hIAP act: human IAP activation | P09923 | purified human IAP, CDP-Star luminescence, 30 min; hits give high values; 1 = vehicle-only enzyme, 0 = enzyme-free background | activation factor at 10 µM | actives 0.16% (n = 330,000) | AID 2524;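 active means activation factor of the enzyme at least 2-fold when tested at 20 µM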
# Target sequence (P09923 whole entry, looked up): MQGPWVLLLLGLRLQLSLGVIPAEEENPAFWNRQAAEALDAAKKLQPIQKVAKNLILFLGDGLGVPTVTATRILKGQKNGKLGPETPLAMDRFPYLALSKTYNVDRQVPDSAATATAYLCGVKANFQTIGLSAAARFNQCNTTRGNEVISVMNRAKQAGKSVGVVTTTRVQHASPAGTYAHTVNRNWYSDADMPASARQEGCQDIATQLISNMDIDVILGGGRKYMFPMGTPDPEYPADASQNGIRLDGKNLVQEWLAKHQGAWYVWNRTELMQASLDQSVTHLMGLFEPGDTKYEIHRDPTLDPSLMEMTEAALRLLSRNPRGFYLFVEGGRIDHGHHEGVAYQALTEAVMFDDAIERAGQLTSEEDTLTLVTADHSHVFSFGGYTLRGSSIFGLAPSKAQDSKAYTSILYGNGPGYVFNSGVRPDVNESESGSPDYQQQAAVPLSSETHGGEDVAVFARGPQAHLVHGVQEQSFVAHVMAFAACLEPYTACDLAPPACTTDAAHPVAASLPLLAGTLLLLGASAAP
# bIAP activator: intestinal alkaline phosphatase (bovine) activation | purified bovine IAP, CDP-star luminescence, 30 min; hits give high values; fold of DMSO-control signal, blank-subtracted | activation factor at 20 µM | actives 0.17% (n = 200,000);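 active means activation factor of 2 or more at 20 µM, a signal rise over negative controls twice the positive control's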
# mIAP act: mouse IAP activation. muIAP, CDP-Star luminescence, 30 min; hits give high values; 1 = vehicle-only enzyme signal, 0 = enzyme-free wells. activation factor at 10 µM. actives 0.24% (n = 330,000). AID 2805;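 active means activation factor of at least 2 at 20 µM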
#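 Assay system: mouse IAP enzyme; Reagent: CDP-Star chemiluminescent phosphatase substrate; Compound: DMSO-dissolved test compounds; Incubation: 30 min, room temperature; Technique: luminescence from enzymatic CDP-Star hydrolysis; Controls: DMSO-only wells and no-enzyme negative control.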
# hIAP inh: blocks human intestinal alkaline phosphatase. AID 2544. purified IAP, CDP-Star luminescence, 30 min. actives 0.12% (n = 330,000). inhibition, % at 10 µM;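 active means inhibition reaching a set limit with compound at 10 µM in the primary screen, cut at about 35% in these data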;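 further: plate controls were DMSO wells with enzyme for no effect and no-enzyme buffer wells for full effect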
# mIAP block: blocks mouse intestinal alkaline phosphatase. purified mouse IAP, CDP-Star luminescence, 30 min. inhibition, % at 10 µM. actives 0.2% (n = 330,000);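 active means inhibition of at least 40% at 10 µM in the primary screen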;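 further: plate controls were DMSO with enzyme for no effect and no enzyme wells for full effect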
# bIAP inhibitor: blocks bovine intestinal alkaline phosphatase activity; inhibition, % at 20 µM; AID 1019; 190,000 tested, under 10 active; purified bovine IAP, CDP-star luminescence, 30 min;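 active means over 50% inhibition of intestinal alkaline phosphatase at 20 µM in the single-dose screen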
#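 Assay system – bovine IAP enzyme · Quantity – bovine IAP at 1/65,000,000 final dilution · Detection – CDP-star luminescence signal · Times – 30 min reaction at room temperature · Also added – CDP-star substrate at 30 µM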
# * = called active by the depositor; i = inactive; x = no result shown. Compounds with a hit are over-represented: about 0.77% of the library has one in this group of screens.
SMILES,hIAP act,bIAP activator,mIAP act,hIAP inh,mIAP block,bIAP inhibitor
CC1=CC(C)(C)N2C(=O)C3(N=C(N)NC(Nc4ccccc4)=N3)c3cc(C)cc1c32 (stereo not drawn),0.985,2.3*,2.21*,1.5,-120.9,-134.4
O=C(O)c1ccc(CS(=O)c2cccc(C(F)(F)F)c2)o1 (stereo not drawn),0.735,3.2*,0.998,26.5,0.2,-223.5
Cc1cccc(C)c1NC(=O)NC1CC2CCC(C1)N2Cc1cccs1 (stereo not drawn),1.01,1.1,1.06,-1.2,-6.3,-12.2
Cc1oc2ccc(O)cc2c1C(=O)c1ccc([N+](=O)[O-])cc1,1.08,0.9,0.712,-8.0,28.8,8.2
O=C(Nc1ccc(Br)cc1)Nc1ccccc1F,1.12,0.9,2.17*,-11.7,-116.6,11.5
Cc1cc(NC(=O)C(C)SCC(=O)N(C)CC(=O)Nc2ccccc2C(F)(F)F)no1 (stereo not drawn),1.07,x,1.05,-7.5,-5.4,x
CN1CCC(=NNC(=O)C(=O)NC(C)(C)C)CC1,0.96,3.8*,0.906,4.0,9.4,-275.9
COC(=O)/C=c1\[nH]c2nnc(C)n2c1=O,1.04,x,1.07,-3.7,-7.2,x
CCC(NC(=O)Nc1cc(OC)c(OC)c(OC)c1)(C(F)(F)F)C(F)(F)F,0.935,1.1,2.1*,6.5,-110.1,-12.1
CCn1nc(C)c(/C=N\NC(=O)c2ccc3c(c2)OCO3)c1C,1.07,1,0.953,-6.6,4.7,4.1
COc1ccc(C(C(=O)NC2CCCC2)N(C(=O)c2snc(-c3ccc(F)cc3)c2N)c2ccc(F)cc2)cc1 (stereo not drawn),1.06,0.9,0.924,-5.6,7.6,5.2
O=C1C2C3C=CC(C3)C2C(=O)N1c1cccc(-c2nc3ccccc3o2)c1 (stereo not drawn),1.11,3.9*,1.1,-11.0,-10.4,-287.8
COc1ccc(NC(=O)CC(NCCc2ccccc2)C(=O)O)c(OC)c1 (stereo not drawn),0.975,1,0.985,2.5,1.5,4.6
CC(=O)OCC(=O)c1c[nH]c2ccccc12,0.885,1.1,0.975,11.5,2.5,-7.9
Cc1ccc(C)c(NC(=O)c2cc(-c3cc(C)c(C)cc3O)n[nH]2)c1,1.92,x,1.3,-91.7,-30.1,x
O=C(Nc1cc(Cl)cc(Cl)c1)N1CCCC1,0.97,x,2.12*,3.0,-111.9,x
Cc1cccc(C(C)C)c1NC(=O)COC(=O)Cc1ccsc1,0.875,4.1*,0.991,12.5,0.9,-306.6
OCc1nc2ccccc2n1C/C=C/c1ccccc1,1.14,2.2*,1.02,-14.0,-2.2,-124.8
CCc1ccc(NC(=O)C(CC)Sc2nc3cc4c(cc3c(=O)n2Cc2ccco2)OCO4)cc1 (stereo not drawn),1.06,2.9*,1.27,-6.5,-27.4,-190.7
O=C(NCCc1c[nH]c2ccccc12)Nc1cccc2ccccc12,0.975,0.8,2.32*,2.5,-132.4,22.3
COc1ccc(-c2nn(C)c3sc(C(=O)NCc4ccco4)cc23)cc1OC,1.09,3.5*,1.08,-8.6,-7.9,-254.0
O=C(NC(Cc1ccc2c(c1)OCO2)C(=O)NC(Cc1ccccc1)C(=O)O)c1ccccc1 (stereo not drawn),0.942,1,1.02,5.8,-1.7,-1.4
COc1ccc(C2=NOC(Cn3nc(-c4ccccc4)cc3C(=O)NCc3cccc(C(F)(F)F)c3)C2)cc1 (stereo not drawn),1.08,x,3.24*,-8.3,-223.7,x
C[C@H](CO)N1C[C@H](C)[C@@H](CN(C)C(=O)Nc2ccc(C(F)(F)F)cc2)Oc2ccc(NC(=O)Nc3ccccc3)cc2C1=O,1.1,x,2.43*,-9.8,-143.3,x
O=C(Nc1cccc2ccccc12)c1cn(-c2ccccc2)nc1-c1cccs1,1.02,1.1,2.18*,-2.4,-118.4,-11.6
SMILES,hIAP act,bIAP activator,mIAP act,hIAP inh,mIAP block,bIAP inhibitor
CNC(=O)CSc1nc2nn(-c3ccccc3)c(=O)c-2c2n1CCCCC2,1.01,1,1.05,-1.2,-4.9,4.7
Cc1ccc(NC(=S)NC2CC3CCCC(C2)N3Cc2ccco2)cc1 (stereo not drawn),1.07,1.1,1.53,-7.1,-53.0,-11.2
COc1ccc(CN(CC2CCC(C(=O)O)CC2)C(=S)Nc2cccc(C)c2)cc1 (stereo not drawn),0.934,2.4*,0.975,6.6,2.5,-139.8
O=C(c1ccccc1)N1CCN(C(=O)c2ccc3c(c2)OCCO3)CC1,1.28,1,1.26,-28.0,-26.4,4.2
Fc1ccc(CNC(=S)NCc2ccc(F)cc2)cc1,1.03,x,1.48,-3.3,-47.8,x
CCCC1=NN(C(=O)Cc2ccc(OC)c(OC)c2)C(O)(C(F)(F)F)C1 (stereo not drawn),1.05,x,0.999,-5.5,0.1,x
Fc1cccc(NC(=S)NCc2ccc(Cl)cc2)c1,1.13,0.9,2.5*,-13.1,-150.1,5.1
Cc1ccc(C(=O)NC(NC(=O)c2ccc(C)cc2)C(Cl)Cl)cc1,1.16,0.7,3.38*,-16.2,-237.5,29.2
CN(C)CCNC(C(=O)Nc1cccc(C(F)(F)F)c1)c1ccccc1 (stereo not drawn),1.24,1.2,1.08,-24.4,-8.3,-18.6
Cc1cc(C)c(S(=O)(=O)N2CCN(C(=O)CN3C(=O)NC4(CCCC4)C3=O)CC2)c(C)c1,1.38,x,0.88,-37.6,12.0,x
O=C(Nc1ccncc1)Nc1cccc(Cl)c1Cl,1.25,x,1.73,-25.3,-73.3,x
Cc1ccc(C(NC(=O)NC(C)c2ccccc2)C(Cl)(Cl)Cl)cc1F (stereo not drawn),0.871,0.7,13.8*,12.9,i,25.6
Cc1ccc(NC(=O)C2CCN(S(=O)(=O)c3ccc4c(c3)NC(=O)C(C)S4)CC2)cc1Cl (stereo not drawn),1.53,x,2.37*,-52.9,-137.2,x
Cc1cccc(NC(=O)C2C(c3ccccc3)C2(Cl)Cl)c1 (stereo not drawn),1.2,1,2.47*,-19.6,-146.6,1.4
OC(CNCc1ccco1)Cn1c2ccc(Br)cc2c2cc(Br)ccc21 (stereo not drawn),1.01,0.9,1.06,-0.9,-5.9,13.3
COc1ccc(NC(=O)Nc2cc(C)ccc2OC)cc1,0.976,0.9,1.03,2.4,-3.0,11.2
N#Cc1cccc(NC(=O)CSc2sc3c(O)cc(=O)[nH]c3c2C#N)c1,1.06,x,0.839,-5.6,16.1,x
CCOC(=O)C1CCN(C(=O)C2(NC(=O)Nc3ccccc3Cl)CCCCC2)CC1,1.11,3.5*,1.23,-11.5,-22.9,-249.4
CCNc1nc(NCC)n2c(SCC(=O)Nc3ccc(OC(F)F)cc3)nnc2n1,0.962,x,0.865,3.8,13.5,x
C1COCCNCCOCCOCCOCCN1,1.07,0.9,1.01,-6.7,-0.9,6.9
CC(=O)c1cccc(NC(=O)NC2CCCCCCC2)c1,1.23,x,1.18,-23.4,-17.9,x
COc1cccc(C(=O)NCCCn2ccnc2)c1,1.13,1,1.08,-12.8,-8.1,-0.2
CC(=O)c1cccc(NC(=O)CNC(=O)c2sc3ccccc3c2Cl)c1,0.842,x,0.88,15.8,12.0,x
N#C/C(=C/c1ccc(-c2ccc(S(N)(=O)=O)cc2)o1)c1nc2ccccc2s1,0.91,1,0.429,9.0,57.1*,-4.2
